Source: ChEMBL document CHEMBL4428057, “Discovery, Synthesis, and Evaluation of 2,4-Diaminoquinazolines as a Novel Class of Pancreatic β-Cell-Protective Agents against Endoplasmic Reticulum (ER) Stress” (J Med Chem, 2016)
Active and inactive are the calls of the source.

Columns and labels:
[1] = tested on: INS1; assay: Suppression of tunicamycin impaired glucose-stimulated insulin secretion in rat INS-1 cells at 10 to 20 uM preincubated for 24 hrs followed by 25 mM glucose addition for 1 hr by ELISA; assay type: functional, cell-based
Procedure, shortened: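 INS-1 cells in 96-well plates given Tm 0.1 µg/mL plus compound for 24 h, preincubated 1 h in KRBH (pH 7.4, 2% BSA) with 2.5 mM glucose, then 1 h in 2.5 or 25 mM glucose. Secreted insulin by ELISA, corrected for total protein (Bradford); 2.5 mM glucose without Tm set to 1.0.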

[2] = biological target: T1, Eukaryotic translation initiation factor 2-alpha kinase 3 (Rattus norvegicus) (UniProt Q9Z1Z1); assay: Inhibition of PERK pathway in rat INS-1 cells assessed as reduction in tunicamycin induced CHOP mRNA levels at 20 uM after 2 to 24 hrs by qRT-PCR method; assay type: cell-based
T1 sequence (whole entry): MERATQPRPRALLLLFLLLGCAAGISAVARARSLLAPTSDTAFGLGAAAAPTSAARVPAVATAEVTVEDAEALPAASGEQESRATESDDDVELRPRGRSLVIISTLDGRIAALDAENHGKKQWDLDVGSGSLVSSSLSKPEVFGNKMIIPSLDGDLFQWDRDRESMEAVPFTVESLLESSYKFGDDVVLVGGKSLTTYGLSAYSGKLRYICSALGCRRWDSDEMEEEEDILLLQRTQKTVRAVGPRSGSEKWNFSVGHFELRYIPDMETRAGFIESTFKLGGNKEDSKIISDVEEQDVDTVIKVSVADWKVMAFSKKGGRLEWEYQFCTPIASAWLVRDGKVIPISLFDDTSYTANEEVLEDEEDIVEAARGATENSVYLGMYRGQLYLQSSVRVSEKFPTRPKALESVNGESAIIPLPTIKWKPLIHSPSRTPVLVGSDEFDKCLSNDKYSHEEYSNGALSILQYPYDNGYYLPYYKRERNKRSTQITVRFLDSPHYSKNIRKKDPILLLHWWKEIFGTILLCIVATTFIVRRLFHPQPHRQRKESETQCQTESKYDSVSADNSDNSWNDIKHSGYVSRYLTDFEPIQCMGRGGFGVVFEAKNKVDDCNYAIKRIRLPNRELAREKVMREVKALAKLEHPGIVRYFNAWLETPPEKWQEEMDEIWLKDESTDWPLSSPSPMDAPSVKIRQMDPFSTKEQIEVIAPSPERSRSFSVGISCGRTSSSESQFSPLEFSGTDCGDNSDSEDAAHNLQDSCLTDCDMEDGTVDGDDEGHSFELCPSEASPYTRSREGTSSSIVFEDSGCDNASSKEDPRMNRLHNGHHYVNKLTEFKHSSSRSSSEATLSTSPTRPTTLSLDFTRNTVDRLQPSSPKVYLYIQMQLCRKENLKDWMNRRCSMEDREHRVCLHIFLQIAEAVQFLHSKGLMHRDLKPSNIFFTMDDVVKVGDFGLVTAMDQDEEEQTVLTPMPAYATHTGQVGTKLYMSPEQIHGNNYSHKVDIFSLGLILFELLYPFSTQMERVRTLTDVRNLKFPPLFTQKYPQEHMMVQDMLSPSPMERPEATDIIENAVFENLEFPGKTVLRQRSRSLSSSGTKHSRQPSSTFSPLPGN
Procedure, shortened: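 ATF4 or CHOP mRNA measured by qRT-PCR in INS-1 cells treated with Tm 0.1 µg/mL ± compound 20 µM or DMSO for the indicated times. Expressed as fold-increase over untreated control; means of 3 replicate wells, representative of 3 independent experiments, SD.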

[3] = tested on: INS1; assay: Reversal of tunicamycin-induced suppression of PDX1 mRNA levels in rat INS-1 cells at 20 uM after 24 hrs by qRT-PCR method; assay type: functional, cell-based
Procedure, shortened: (§1)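 INS-1 cells (4×10^5/well, 6-well plates) given Tm 0.1 µg/mL ± compound 20 µM or DMSO for 24 h. INS1, INS2, PDX1 and MafA mRNA measured by qRT-PCR with rat primers. Means of 3 replicate wells, representative of 3 independent experiments; SD.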

[4] = tested on: INS1; assay: Reversal of tunicamycin induced PARP cleavage in rat INS-1 cells at 20 uM after 2 to 24 hrs by Western blot analysis; assay type: functional, cell-based
Procedure, shortened: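 Western blots of INS-1 cells (8×10^5/60-mm dish) treated with Tm 0.1 µg/mL ± compound 20 µM or DMSO for the indicated times. Lysates with EDTA and phosphatase inhibitors; 20 µg protein on 7% SDS-PAGE, PVDF. Primary antibodies at 1:1000 against ATF4, CHOP, cleaved caspase 3 or PARP; α-tubulin loading control; HRP secondaries. Representative of 3 experiments.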

[5] = tested on: INS1; assay: Reversal of tunicamycin-induced suppression of MafA mRNA levels in rat INS-1 cells at 20 uM after 24 hrs by qRT-PCR method; assay type: functional, cell-based; procedure, shortened: as §1
[6] = tested on: Beta-TC6; assay: Protection against tunicamycin induced endoplasmic reticulum stress in mouse BetaTC6 cells assessed as increase in cell viability after 72 hrs by MTT assay; assay type: functional, cell-based
Procedure, shortened: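 βTC6 cells (DMEM, 15% FBS) seeded at 3×10^3/well in 384-well plates with Tm 0.25 µg/mL ± compound or DMSO for 72 h. Viability by CellTiter-Glo (ATP luminescence) or MTT: 3 h with reagent at 37 °C, then 4 h with crystal-dissolving solution, absorbance at 570 nm. 3 replicate wells, 3 experiments.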

COc1ccc(CNc2nc(N3CCCCC3CO)nc3ccccc23)cc1 (racemic)
active: Activity [1] | inhibition [2] | Activity [3] | Activity [4] | Activity [5] | Activity [6] Dose-dependent effect
